# From ChEMBL document CHEMBL5674882, “Benzolactam-related compounds promote apoptosis of HIV-infected human cells via protein kinase C-induced HIV latency reversal” (J Biol Chem, 2019)
# Tests used:
# Protein kinase C (PKC) [1] = assay: Activation of PKC in human J-Lat 6.3 cells infected with latent HIV-1 assessed as reversal of HIV-1 latency by measuring increase of GFP-positive cells at 1 to 10000 nM incubated for 24 hrs by flow cytometry; type: cell-based
# Procedure, shortened: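 J-Lat 10.6 or J-Lat 6.3 cells (5 × 10^5 cells/ml) incubated 24 h with graded drug concentrations; % GFP-positive cells determined by flow cytometry. Means ± S.D. of three independent experiments.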
# [2] = target: T1, Protein kinase C (PKC) (Homo sapiens) (UniProt O94806+P41743+P17252+P05129+Q05655+P05771+Q05513+Q02156+P24723+Q15139+Q04759); assay: Synergistic activation of PKC in human U1 cells infected with latent HIV-1 assessed as reversal of HIV-1 latency by measuring increase in p24 antigen level at 50 nM incubated for 48 hrs in presence of 100 nM JQ1 by chemiluminescent enzyme immunoassay relative to compound alone; type: cell-based; settings: filed as activator
# Procedure, shortened: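 U1 cells at 5 × 10^5 cells/ml incubated 48 h with test agent alone or plus 100 nm JQ1. Supernatant p24 antigen quantified by automated immunoassay. Fold reactivation computed versus the same agent without JQ1. Mean ± S.D. of three independent experiments.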
# [3] = target: T1, Protein kinase C (PKC) (Homo sapiens); assay: Synergistic activation of PKC in CD4+ T-cells purified from HIV-infected patient assessed as increase in transcription of HIV mRNA at 5 uM incubated for 24 hrs in presence of 1 uM JQ1 by qRT-PCR method; type: cell-based; settings: CD4+ T cell, filed as activator
# Procedure, shortened: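 CD4+ T-cells purified from PBMC of patients on cART for at least 5 years with plasma viral load <20 copies/ml. Cells plated at 2.5 × 10^6 cells/ml and treated 24 h, alone or with 1 μm JQ1. Intracellular HIV RNA measured by qRT-PCR against a plasmid standard curve, normalised per ng input RNA, relative to untreated cells. Synergy assessed by Bliss independence model.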
# J-Lat 6.3 = assay: Induction of apoptosis in human J-Lat 6.3 cells assessed as caspase-3 activation at 1 uM incubated for 24 hrs by flow cytometry; type: functional
# Procedure, shortened: (§1)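 Cells fixed in 1% paraformaldehyde, permeabilized, stained 30 min on ice with anti-active caspase-3 mAb, and analysed by flow cytometry. Three independent experiments.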
# Protein kinase C (PKC) [4] = assay: (§2) Activation of PKC in human U1 cells infected with latent HIV-1 assessed as reversal of HIV-1 latency by measuring increase in p24 antigen level incubated for 48 hrs by chemiluminescent enzyme immunoassay; type: cell-based
# [5] = target: T1, Protein kinase C (PKC) (Homo sapiens); assay: as §2; type: cell-based; settings: filed as activator
# U1 = assay: Induction of apoptosis in human U1 cells assessed as caspase-3 activation at 1 uM incubated for 24 hrs by flow cytometry (reference value: 1.86%); type: functional; procedure, shortened: as §1
# Jurkat = assay: Induction of apoptosis in human Jurkat cells assessed as caspase-3 activation at 1 uM incubated for 24 hrs by flow cytometry; type: functional; procedure, shortened: as §1
structure (smiles),measurement,setting,value
CCCCCCCCCCc1ccc2c(c1)N(C)[C@@H](C(C)C)C(=O)N[C@H](CO)C2,EC50,Protein kinase C (PKC) [1],6.3 µM
same,fold change (FC),[2],4.5
same,fold change (FC),[3],13.4
same,Activity,J-Lat 6.3,12.2%
same,EC50,Protein kinase C (PKC) [4],0.034 µM
same,Activity,[5],Dose-Dependent Effect
same,Activity,U1,7.7%
same,Activity,Jurkat,2.63%
